Data published in publication PMC2119941 (The Journal of Cell Biology, 1994).
No end group written: not given here.

Key:
alpha 5 beta 1 integrin [1] = target: T1, alpha 5 beta 1 integrin (Homo sapiens, UniProt P05556+P08648); type: binding; conditions: unrelated cyclic control peptide
alpha 5 beta 1 integrin [2] = target: alpha 5 beta 1 integrin (UniProt G3HZ55+P08648); assay: Cell attachment assay: B2/a27 cells on fibronectin; type: cell-based, human
alpha 5 beta 1 integrin [3] = target: T1, alpha 5 beta 1 integrin; type: binding; conditions: control peptide; not shown
alpha 5 beta 1 integrin [4] = target: T1, alpha 5 beta 1 integrin; type: binding
[5] = target: alpha IIb beta 3 integrin (Homo sapiens, UniProt P05106+P08514); assay: Binding to wells coated with alpha IIb beta 3 integrin
alpha v beta 3 integrin = alpha v beta 3 integrin (Homo sapiens, UniProt P05106+P06756); type: binding
Procedure, shortened: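 Human placental αvβ3 (octyl glucoside extract with 1 mM MnCl2 and 1 mM CaCl2) coated in microtiter wells. Phage incubated 1 h at room temperature, then washed five times. Bound phage infected K91kan bacteria for 10 min at 37°C, then grown in Terrific broth with tetracycline and kanamycin (30 min at 37°C, then overnight at room temperature with shaking). Bacterial growth read as A600.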

T1 sequence (P08648 42-894 limits assumed): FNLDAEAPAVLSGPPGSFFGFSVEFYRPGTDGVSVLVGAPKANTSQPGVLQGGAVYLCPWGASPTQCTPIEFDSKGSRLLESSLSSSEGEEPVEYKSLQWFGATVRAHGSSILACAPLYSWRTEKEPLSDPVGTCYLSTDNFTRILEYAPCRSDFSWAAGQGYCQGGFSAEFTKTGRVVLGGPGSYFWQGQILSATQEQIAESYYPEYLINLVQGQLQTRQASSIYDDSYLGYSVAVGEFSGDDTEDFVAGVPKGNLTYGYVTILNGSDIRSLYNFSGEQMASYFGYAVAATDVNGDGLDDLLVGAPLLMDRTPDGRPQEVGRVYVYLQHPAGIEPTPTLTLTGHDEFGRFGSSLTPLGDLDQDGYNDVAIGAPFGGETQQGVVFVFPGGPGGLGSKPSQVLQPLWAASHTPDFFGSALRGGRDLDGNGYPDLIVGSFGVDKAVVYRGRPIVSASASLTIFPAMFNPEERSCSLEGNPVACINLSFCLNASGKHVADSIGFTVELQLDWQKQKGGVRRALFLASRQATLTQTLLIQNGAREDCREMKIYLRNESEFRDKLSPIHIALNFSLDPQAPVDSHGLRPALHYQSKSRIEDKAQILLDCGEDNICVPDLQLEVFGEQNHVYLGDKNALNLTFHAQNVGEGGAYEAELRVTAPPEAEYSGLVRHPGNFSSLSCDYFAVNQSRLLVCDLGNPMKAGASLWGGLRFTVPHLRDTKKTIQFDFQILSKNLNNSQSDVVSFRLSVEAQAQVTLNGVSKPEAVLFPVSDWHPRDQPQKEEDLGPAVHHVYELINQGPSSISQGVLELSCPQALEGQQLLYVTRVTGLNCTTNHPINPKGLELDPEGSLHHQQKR
T1 sequence (P08648 895-1049 limits assumed): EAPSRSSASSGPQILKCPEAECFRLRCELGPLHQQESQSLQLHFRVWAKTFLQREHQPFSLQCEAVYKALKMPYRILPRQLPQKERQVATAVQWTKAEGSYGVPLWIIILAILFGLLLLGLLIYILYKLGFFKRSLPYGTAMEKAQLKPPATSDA
T1 sequence (P05556 21-798): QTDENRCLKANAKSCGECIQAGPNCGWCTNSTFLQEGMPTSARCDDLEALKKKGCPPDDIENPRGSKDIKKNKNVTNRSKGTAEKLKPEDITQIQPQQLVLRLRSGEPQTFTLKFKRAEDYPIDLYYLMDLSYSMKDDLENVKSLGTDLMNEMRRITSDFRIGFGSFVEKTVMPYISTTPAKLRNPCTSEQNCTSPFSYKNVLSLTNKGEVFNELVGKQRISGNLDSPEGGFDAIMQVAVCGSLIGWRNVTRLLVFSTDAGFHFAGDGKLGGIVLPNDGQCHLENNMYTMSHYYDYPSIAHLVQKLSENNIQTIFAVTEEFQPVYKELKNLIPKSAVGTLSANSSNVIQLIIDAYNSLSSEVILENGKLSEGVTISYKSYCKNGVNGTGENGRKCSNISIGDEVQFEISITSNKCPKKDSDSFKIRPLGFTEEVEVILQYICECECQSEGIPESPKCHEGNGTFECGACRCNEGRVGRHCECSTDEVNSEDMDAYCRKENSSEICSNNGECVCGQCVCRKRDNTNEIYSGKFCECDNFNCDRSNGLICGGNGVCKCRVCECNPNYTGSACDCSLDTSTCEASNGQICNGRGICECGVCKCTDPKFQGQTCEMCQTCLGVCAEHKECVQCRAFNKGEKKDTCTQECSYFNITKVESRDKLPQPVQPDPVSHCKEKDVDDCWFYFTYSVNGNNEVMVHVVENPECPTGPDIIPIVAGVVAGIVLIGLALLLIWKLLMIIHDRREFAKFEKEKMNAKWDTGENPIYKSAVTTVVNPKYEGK
Sequence of alpha 5 beta 1 integrin (UniProt G3HZ55+P08648) (P08648 42-894 limits assumed): as the sequence (P08648 42-894 limits assumed) above
Sequence of alpha 5 beta 1 integrin (UniProt G3HZ55+P08648) (P08648 895-1049 limits assumed): as the sequence (P08648 895-1049 limits assumed) above
Sequence of alpha 5 beta 1 integrin (UniProt G3HZ55+P08648) (G3HZ55 21-798): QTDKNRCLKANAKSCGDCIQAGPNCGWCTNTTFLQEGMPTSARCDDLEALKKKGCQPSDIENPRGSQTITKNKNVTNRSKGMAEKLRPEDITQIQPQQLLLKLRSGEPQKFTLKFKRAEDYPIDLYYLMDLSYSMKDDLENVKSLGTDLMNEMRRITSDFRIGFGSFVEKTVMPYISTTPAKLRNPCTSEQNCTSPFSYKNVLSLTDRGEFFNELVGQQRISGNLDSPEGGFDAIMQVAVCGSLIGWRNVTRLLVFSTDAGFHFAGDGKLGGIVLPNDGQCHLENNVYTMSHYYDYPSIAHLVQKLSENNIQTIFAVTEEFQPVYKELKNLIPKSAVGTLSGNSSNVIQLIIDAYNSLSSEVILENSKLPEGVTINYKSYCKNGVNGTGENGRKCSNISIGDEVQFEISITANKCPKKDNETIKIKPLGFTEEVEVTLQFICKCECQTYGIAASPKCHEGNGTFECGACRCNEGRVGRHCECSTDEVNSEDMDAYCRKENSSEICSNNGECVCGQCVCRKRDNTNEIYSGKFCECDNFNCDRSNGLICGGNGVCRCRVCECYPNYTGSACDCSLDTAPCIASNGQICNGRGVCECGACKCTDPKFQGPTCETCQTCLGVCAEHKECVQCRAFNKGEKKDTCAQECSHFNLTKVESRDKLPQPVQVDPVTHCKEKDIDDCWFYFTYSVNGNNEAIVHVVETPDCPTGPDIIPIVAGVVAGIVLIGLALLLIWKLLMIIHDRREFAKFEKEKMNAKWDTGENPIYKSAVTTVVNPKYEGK
Sequence of alpha IIb beta 3 integrin (P08514 32-887 limits assumed): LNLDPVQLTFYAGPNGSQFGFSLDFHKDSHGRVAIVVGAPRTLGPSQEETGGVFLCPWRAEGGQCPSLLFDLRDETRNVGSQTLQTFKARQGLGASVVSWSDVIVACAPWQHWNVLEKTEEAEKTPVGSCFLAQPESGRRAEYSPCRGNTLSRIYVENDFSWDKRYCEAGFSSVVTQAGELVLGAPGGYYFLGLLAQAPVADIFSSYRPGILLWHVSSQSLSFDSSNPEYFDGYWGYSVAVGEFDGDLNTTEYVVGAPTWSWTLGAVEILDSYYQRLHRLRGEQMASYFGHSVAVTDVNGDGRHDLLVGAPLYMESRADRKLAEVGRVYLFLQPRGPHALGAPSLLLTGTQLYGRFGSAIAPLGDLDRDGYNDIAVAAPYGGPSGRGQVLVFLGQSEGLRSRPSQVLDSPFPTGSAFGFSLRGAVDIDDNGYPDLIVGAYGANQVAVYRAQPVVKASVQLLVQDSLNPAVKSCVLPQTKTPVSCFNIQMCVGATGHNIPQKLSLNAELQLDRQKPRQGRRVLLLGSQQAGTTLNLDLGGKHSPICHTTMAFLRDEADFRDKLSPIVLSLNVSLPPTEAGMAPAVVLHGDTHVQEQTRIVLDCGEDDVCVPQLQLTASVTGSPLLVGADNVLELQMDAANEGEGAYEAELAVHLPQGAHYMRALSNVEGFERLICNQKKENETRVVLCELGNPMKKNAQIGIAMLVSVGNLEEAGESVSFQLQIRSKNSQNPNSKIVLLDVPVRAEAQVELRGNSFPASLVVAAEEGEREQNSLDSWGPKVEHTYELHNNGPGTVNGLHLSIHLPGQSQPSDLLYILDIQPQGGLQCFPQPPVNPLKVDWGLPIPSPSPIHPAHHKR
Sequence of alpha IIb beta 3 integrin (P05106 27-788): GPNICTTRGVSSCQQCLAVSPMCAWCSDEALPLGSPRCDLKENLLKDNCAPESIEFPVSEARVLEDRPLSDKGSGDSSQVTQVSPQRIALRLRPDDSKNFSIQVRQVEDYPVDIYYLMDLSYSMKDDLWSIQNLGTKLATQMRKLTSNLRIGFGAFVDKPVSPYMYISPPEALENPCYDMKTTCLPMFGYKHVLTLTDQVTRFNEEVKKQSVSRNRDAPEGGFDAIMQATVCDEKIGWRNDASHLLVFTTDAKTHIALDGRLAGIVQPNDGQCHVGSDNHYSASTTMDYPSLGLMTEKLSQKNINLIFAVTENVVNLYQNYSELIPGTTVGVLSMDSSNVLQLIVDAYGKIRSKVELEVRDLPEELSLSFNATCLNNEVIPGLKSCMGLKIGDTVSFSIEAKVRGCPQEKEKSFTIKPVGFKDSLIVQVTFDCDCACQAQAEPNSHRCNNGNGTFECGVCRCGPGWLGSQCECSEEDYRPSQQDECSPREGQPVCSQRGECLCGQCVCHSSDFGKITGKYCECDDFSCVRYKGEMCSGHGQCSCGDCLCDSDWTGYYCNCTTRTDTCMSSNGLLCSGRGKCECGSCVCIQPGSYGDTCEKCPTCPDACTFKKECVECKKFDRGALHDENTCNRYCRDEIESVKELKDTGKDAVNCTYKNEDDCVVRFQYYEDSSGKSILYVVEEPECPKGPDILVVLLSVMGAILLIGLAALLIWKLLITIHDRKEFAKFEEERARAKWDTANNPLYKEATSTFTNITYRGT

Substance	Binding of phage clone to microtiter wells coated with alpha 5 beta 1 (alpha 5 beta 1 integrin [4])	other results
GA*CSPYFLRLC*GA (disulfide)		Effect on binding of 125I-labeled fibronectin to alpha 5 beta 1 (alpha 5 beta 1 integrin [1]): no significant effect
GACRRETAWACGA [GACRRETAWACGA not cyclized]		Activity of peptide not cyclized by oxidation (alpha 5 beta 1 integrin [2]; relative to cyclic *CRRETAWAC*): reduced activity
GRGESP [reference compound]		Effect on binding of RRETAWA-containing phage to alpha 5 beta 1 (alpha 5 beta 1 integrin [3]): no effect; Effect on alpha 5 beta 1-mediated cell attachment to fibronectin (alpha 5 beta 1 integrin [2]; control peptide): no effect
RGAPRAW (disulfide (positions not given here))	bound weakly	
RRETAWA (disulfide (positions not given here)) [RRETAWA-phage]	avidly	Binding to the alpha IIb beta 3 integrin [5]: did not bind; Binding of phage clone to microtiter wells coated with alpha v beta 3 (alpha v beta 3 integrin): only weakly
STSDVGG (disulfide (positions not given here))	significantly over the background	
TLVPSRS (disulfide (positions not given here))	significantly over the background	
VFSIAHE (disulfide (positions not given here))	significantly over the background	
VRLNSLA (disulfide)	significantly over the background	
